From ChEMBL document CHEMBL5303300, “EUbOPEN Chemogenomics Library - Multiplex” (2023)
“And” between values parts separate entries of the source, which are not always exact repeats. Equal values may be shown once.

Test system: U2OS
Test: Multiplex assay against U2OS
Type: toxicity, cell-based
Conditions: human, number of replicates 2
In short: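 Compound was added to live cells that had been stained at seeding with Hoechst33342, BioTracker Green Microtubule Cytoskeleton Dye, MitoTracker Red and Annexin V Alexa Fluor 680, and imaging followed on a CQ1 microscope at 37°C and 5% CO2. CellPathfinder machine-learning gating divided cells into Hoechst high-intensity objects or normal cells, normal cells into healthy, pyknosed or fragmented nuclei, and pyknosed cells into mitotic or apoptotic. Tubulin, mitochondrial-mass and membrane-permeability phenotypes are per cents of healthy-nucleus cells.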

[1] = 12 h, 1 µM, compound concentration 1 uM
[2] = 12 h, 10 µM, compound concentration 10 uM
[3] = 24 h, 1 µM, compound concentration 1 uM
[4] = 24 h, 10 µM, compound concentration 10 uM
[5] = 48 h, 1 µM, compound concentration 1 uM
[6] = 48 h, 10 µM, compound concentration 10 uM

SMILES: Cc1cc(NC(=O)c2cccc(NC(=O)/C=C/CN(C)C)c2)ccc1Nc1nccc(-c2cccnc2)n1
- Population Apoptotic (%) [1]: 100% and 77%
- Population Healthy Nuclei (%) [1]: 55% and 82%
- Population Hoechst High Intensity Objects (%) [1]: 0%
- Population Membrane Permeable-Phenotype (%) [1]: 0%
- Population Mitochondria Different-Phenotype (%) [1]: 4% and 0%
- Population Mitotic Cells (%) [1]: 0% and 22%
- Population Normal (%) [1]: 100%
- Population Pyknosed Nuclei (%) [1]: 4% and 12%
- Population Tubulin-Different-Phenotype (%) [1]: 70% and 87%
- Population Apoptotic (%) [2]: 75%
- Population Fragmented Nuclei (%) [2]: 9% and 3%
- Population Healthy Nuclei (%) [2]: 61% and 65%
- Population Hoechst High Intensity Objects (%) [2]: 0%
- Population Membrane Permeable-Phenotype (%) [2]: 15% and 21%
- Population Mitochondria Different-Phenotype (%) [2]: 23% and 18%
- Population Mitotic Cells (%) [2]: 25% and 24%
- Population Normal (%) [2]: 100%
- Population Pyknosed Nuclei (%) [2]: 28% and 31%
- Population Tubulin-Different-Phenotype (%) [2]: 76% and 43%
- Population Apoptotic (%) [3]: 33% and 86%
- Population Healthy Nuclei (%) [3]: 60% and 83%
- Population Hoechst High Intensity Objects (%) [3]: 0%
- Population Membrane Permeable-Phenotype (%) [3]: 3% and 1%
- Population Mitochondria Different-Phenotype (%) [3]: 3% and 0%
- Population Normal (%) [3]: 100%
- Population Pyknosed Nuclei (%) [3]: 6% and 9%
- Population Tubulin-Different-Phenotype (%) [3]: 66% and 90%
- Population Apoptotic (%) [4]: 92% and 85%
- Population Fragmented Nuclei (%) [4]: 15% and 10%
- Population Healthy Nuclei (%) [4]: 26% and 35%
- Population Hoechst High Intensity Objects (%) [4]: 4% and 1%
- Population Membrane Permeable-Phenotype (%) [4]: 41% and 23%
- Population Mitochondria Different-Phenotype (%) [4]: 41% and 38%
- Population Mitotic Cells (%) [4]: 7% and 14%
- Population Normal (%) [4]: 95% and 98%
- Population Pyknosed Nuclei (%) [4]: 58% and 53%
- Population Tubulin-Different-Phenotype (%) [4]: 91% and 61%
- Population Apoptotic (%) [5]: 37% and 75%
- Population Fragmented Nuclei (%) [5]: 18% and 6%
- Population Healthy Nuclei (%) [5]: 69% and 86%
- Population Hoechst High Intensity Objects (%) [5]: 0%
- Population Membrane Permeable-Phenotype (%) [5]: 4% and 1%
- Population Mitochondria Different-Phenotype (%) [5]: 2% and 1%
- Population Mitotic Cells (%) [5]: 62% and 24%
- Population Normal (%) [5]: 100%
- Population Pyknosed Nuclei (%) [5]: 12% and 7%
- Population Tubulin-Different-Phenotype (%) [5]: 68% and 91%
- Population Apoptotic (%) [6]: 96% and 95%
- Population Healthy Nuclei (%) [6]: 11% and 9%
- Population Hoechst High Intensity Objects (%) [6]: 10% and 2%
- Population Membrane Permeable-Phenotype (%) [6]: 100% and 92%
- Population Mitochondria Different-Phenotype (%) [6]: 100% and 53%
- Population Mitotic Cells (%) [6]: 3% and 4%
- Population Normal (%) [6]: 89% and 97%
- Population Pyknosed Nuclei (%) [6]: 67% and 84%
- Population Tubulin-Different-Phenotype (%) [6]: 100% and 84%

SMILES: Br.Cc1cccc(C2CN(C)CCc3c2cc(O)c(O)c3Cl)c1 (stereo not drawn)
- Population Apoptotic (%) [1]: 80% and 65%
- Population Healthy Nuclei (%) [1]: 61% and 87%
- Population Hoechst High Intensity Objects (%) [1]: 0%
- Population Membrane Permeable-Phenotype (%) [1]: 0%
- Population Mitochondria Different-Phenotype (%) [1]: 0%
- Population Mitotic Cells (%) [1]: 20% and 35%
- Population Normal (%) [1]: 100%
- Population Pyknosed Nuclei (%) [1]: 10% and 7%
- Population Tubulin-Different-Phenotype (%) [1]: 51% and 83%
- Population Fragmented Nuclei (%) [2]: 4% and 14%
- Population Healthy Nuclei (%) [2]: 88% and 80%
- Population Hoechst High Intensity Objects (%) [2]: 0%
- Population Membrane Permeable-Phenotype (%) [2]: 1% and 0%
- Population Mitochondria Different-Phenotype (%) [2]: 1% and 0%
- Population Mitotic Cells (%) [2]: 41% and 100%
- Population Normal (%) [2]: 100%
- Population Pyknosed Nuclei (%) [2]: 7% and 4%
- Population Tubulin-Different-Phenotype (%) [2]: 88% and 35%
- Population Apoptotic (%) [3]: 56% and 50%
- Population Healthy Nuclei (%) [3]: 91% and 73%
- Population Hoechst High Intensity Objects (%) [3]: 0%
- Population Membrane Permeable-Phenotype (%) [3]: 0% and 3%
- Population Mitochondria Different-Phenotype (%) [3]: 0%
- Population Mitotic Cells (%) [3]: 43% and 50%
- Population Normal (%) [3]: 100%
- Population Pyknosed Nuclei (%) [3]: 6% and 13%
- Population Tubulin-Different-Phenotype (%) [3]: 85% and 48%
- Population Apoptotic (%) [4]: 58% and 50%
- Population Healthy Nuclei (%) [4]: 89% and 62%
- Population Hoechst High Intensity Objects (%) [4]: 0%
- Population Membrane Permeable-Phenotype (%) [4]: 0% and 10%
- Population Mitochondria Different-Phenotype (%) [4]: 1% and 0%
- Population Mitotic Cells (%) [4]: 41% and 50%
- Population Normal (%) [4]: 100%
- Population Pyknosed Nuclei (%) [4]: 8% and 12%
- Population Tubulin-Different-Phenotype (%) [4]: 83% and 40%
- Population Apoptotic (%) [5]: 42% and 46%
- Population Healthy Nuclei (%) [5]: 72% and 90%
- Population Hoechst High Intensity Objects (%) [5]: 0%
- Population Membrane Permeable-Phenotype (%) [5]: 2% and 0%
- Population Mitochondria Different-Phenotype (%) [5]: 0%
- Population Mitotic Cells (%) [5]: 57% and 53%
- Population Normal (%) [5]: 100%
- Population Pyknosed Nuclei (%) [5]: 11% and 5%
- Population Tubulin-Different-Phenotype (%) [5]: 60% and 91%
- Population Apoptotic (%) [6]: 50% and 67%
- Population Healthy Nuclei (%) [6]: 73% and 91%
- Population Hoechst High Intensity Objects (%) [6]: 0%
- Population Membrane Permeable-Phenotype (%) [6]: 4% and 0%
- Population Mitochondria Different-Phenotype (%) [6]: 4% and 0%
- Population Mitotic Cells (%) [6]: 50% and 32%
- Population Normal (%) [6]: 100%
- Population Pyknosed Nuclei (%) [6]: 13% and 6%
- Population Tubulin-Different-Phenotype (%) [6]: 63% and 88%

SMILES: CC(C)S(=O)(=O)c1ccccc1Nc1nc(N[C@@H]2CCCN(CCCCCCCNC(=O)COc3cccc4c3C(=O)N(C3CCC(=O)N(C)C3=O)C4=O)C2)ncc1Cl (stereo partly drawn)
- Population Apoptotic (%) [1]: 93% and 83%
- Population Healthy Nuclei (%) [1]: 34% and 71%
- Population Hoechst High Intensity Objects (%) [1]: 0%
- Population Mitochondria Different-Phenotype (%) [1]: 8% and 7%
- Population Mitotic Cells (%) [1]: 6% and 16%
- Population Normal (%) [1]: 100%
- Population Pyknosed Nuclei (%) [1]: 22% and 23%
- Population Tubulin-Different-Phenotype (%) [1]: 69% and 61%
- Total Cell Count [1]: 66 and 157
- Population Apoptotic (%) [2]: 85% and 77%
- Population Healthy Nuclei (%) [2]: 48% and 56%
- Population Hoechst High Intensity Objects (%) [2]: 0% and 1%
- Population Membrane Permeable-Phenotype (%) [2]: 80% and 93%
- Population Mitochondria Different-Phenotype (%) [2]: 66% and 54%
- Population Mitotic Cells (%) [2]: 14% and 22%
- Population Normal (%) [2]: 100% and 98%
- Population Pyknosed Nuclei (%) [2]: 22% and 37%
- Population Tubulin-Different-Phenotype (%) [2]: 100%
- Population Apoptotic (%) [3]: 85% and 89%
- Population Fragmented Nuclei (%) [3]: 26% and 13%
- Population Healthy Nuclei (%) [3]: 29% and 51%
- Population Hoechst High Intensity Objects (%) [3]: 1% and 0%
- Population Membrane Permeable-Phenotype (%) [3]: 0% and 6%
- Population Mitochondria Different-Phenotype (%) [3]: 0% and 4%
- Population Mitotic Cells (%) [3]: 14% and 10%
- Population Normal (%) [3]: 98% and 100%
- Population Pyknosed Nuclei (%) [3]: 44% and 34%
- Population Tubulin-Different-Phenotype (%) [3]: 77% and 84%
- Total Cell Count [3]: 62 and 166
- Population Apoptotic (%) [4]: 85% and 93%
- Population Fragmented Nuclei (%) [4]: 8% and 12%
- Population Hoechst High Intensity Objects (%) [4]: 0% and 1%
- Population Membrane Permeable-Phenotype (%) [4]: 50% and 40%
- Population Mitochondria Different-Phenotype (%) [4]: 50% and 64%
- Population Mitotic Cells (%) [4]: 14% and 6%
- Population Normal (%) [4]: 100% and 98%
- Population Pyknosed Nuclei (%) [4]: 84% and 57%
- Population Tubulin-Different-Phenotype (%) [4]: 100% and 68%
- Population Apoptotic (%) [5]: 89% and 93%
- Population Fragmented Nuclei (%) [5]: 19% and 13%
- Population Healthy Nuclei (%) [5]: 29% and 44%
- Population Hoechst High Intensity Objects (%) [5]: 0%
- Population Membrane Permeable-Phenotype (%) [5]: 5% and 9%
- Population Mitochondria Different-Phenotype (%) [5]: 0% and 5%
- Population Mitotic Cells (%) [5]: 10% and 6%
- Population Normal (%) [5]: 100% and 99%
- Population Pyknosed Nuclei (%) [5]: 50% and 41%
- Population Tubulin-Different-Phenotype (%) [5]: 70% and 87%
- Population Apoptotic (%) [6]: 100% and 94%
- Population Fragmented Nuclei (%) [6]: 9% and 10%
- Population Healthy Nuclei (%) [6]: 18% and 14%
- Population Hoechst High Intensity Objects (%) [6]: 4% and 3%
- Population Membrane Permeable-Phenotype (%) [6]: 75% and 62%
- Population Mitochondria Different-Phenotype (%) [6]: 100% and 53%
- Population Mitotic Cells (%) [6]: 0% and 5%
- Population Normal (%) [6]: 95% and 96%
- Population Pyknosed Nuclei (%) [6]: 72% and 75%
- Population Tubulin-Different-Phenotype (%) [6]: 75% and 96%
